Measured values taken from ChEMBL document CHEMBL3045526, “Tailoring the structure of aminobisphosphonates to target plant P5C reductase” (J Agric Food Chem, 2008).
Calls of active or inactive are those of the source. The rule behind the calls is not given here.

Experiments:
[1] = target: T1, Pyrroline-5-carboxylate reductase (Arabidopsis thaliana, UniProt P54904); assay: Inhibition of Arabidopsis thaliana P5C assessed as reduction in NADH oxidation incubated at 35 degC up to 10 min
T1 sequence (P54904 whole entry): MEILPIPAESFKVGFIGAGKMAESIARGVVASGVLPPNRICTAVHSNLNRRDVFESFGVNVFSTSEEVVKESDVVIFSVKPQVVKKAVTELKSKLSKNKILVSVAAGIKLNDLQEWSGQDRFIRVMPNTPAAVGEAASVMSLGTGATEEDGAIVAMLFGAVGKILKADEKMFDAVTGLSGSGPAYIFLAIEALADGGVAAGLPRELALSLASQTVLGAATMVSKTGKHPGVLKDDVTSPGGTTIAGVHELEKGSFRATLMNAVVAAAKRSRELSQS
Procedure, shortened: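 P5C reductase partially purified from stationary-phase A. thaliana cultured cells. Forward reaction run in 100 mM Tris-HCl pH 8.0, 0.1 mM MgCl2, 2 mM DL-P5C, 0.25 mM NADH, with 0.15–0.20 nkat enzyme. A340 followed at 35 °C for up to 10 min against P5C-free blanks. Inhibitor final 5 µM–5 mM (pH 7.5–8.0), triplicate. IC50 by linear regression of % activity vs log concentration.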

Arabidopsis thaliana [2] = assay: Growth inhibition of Arabidopsis thaliana suspension cultured cells assessed as reduction in dry weight increase measured 8 days after compound incubation; format: functional
Procedure, shortened: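 Same A. thaliana Columbia suspension cultures, inoculated at 3.2–3.5 mg mL-1 dry weight. Filter-sterilized compounds (pH 6.0 with KOH) added at increasing concentrations once density reached 4.0 mg mL-1. After 8 days, when controls reached early stationary phase, cells were vacuum-filtered and oven-dried (90 °C, 48 h). Dry weight increase given as % of control; 50% growth-reduction concentration derived.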

Arabidopsis thaliana [3] = assay: Growth inhibition of Arabidopsis thaliana suspension cultured cells assessed as reduction in dry weight increase at 0.2 mM measured 8 days after compound incubation in presence of exogenously supplied 2 mM proline; format: functional
Procedure, shortened: (§1)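 A. thaliana Columbia suspension cells (MS medium, 0.3% sucrose, 2,4-D and BAP 0.5 mg L-1 each; 24 °C, 100 rpm, dim light). Flasks inoculated at 3.2–3.5 mg mL-1 dry weight. Inhibitor (pH 6.0) plus filter-sterilized amino acids added together at 4.0 mg mL-1. Dry weight increase after 8 days (oven, 90 °C, 48 h) given as % of untreated control. Four replicates.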

Arabidopsis thaliana [4] = assay: Growth inhibition of Arabidopsis thaliana suspension cultured cells assessed as reduction in dry weight increase at 0.2 mM measured 8 days after compound incubation in presence of exogenously supplied 10 mM glutamine; format: functional; procedure, shortened: as §1
Arabidopsis thaliana [5] = assay: Growth inhibition of Arabidopsis thaliana suspension cultured cells assessed as reduction in dry weight increase at 0.2 mM measured 8 days after compound incubation in presence of exogenously supplied 10 mM glutamine and 2 mM proline; format: functional; procedure, shortened: as §1

| SMILES | IC50 [1] [mM] | growth inhibition (GI) (Arabidopsis thaliana [2]) | other results |
| --- | --- | --- | --- |
| Cc1cc(C)cc(NC(P(=O)(O)O)P(=O)(O)O)c1 [3,5-DIMETHYLPHENYLAMINOMETHYLENEBISPHOSPHONIC ACID] | 1.07 | – | – |
| O=P(O)(O)C(N1CCCCCC1)P(=O)(O)O [N-(HEXAMETHYLENEIMINO)METHYLENEBISPHOSPHONIC ACID] | 74.4 | – | – |
| O=P(O)(O)C(Nc1cccc(Cl)c1Cl)P(=O)(O)O [2,3-DICHLOROPHENYLAMINOMETHYLENEBISPHOSPHONIC ACID] | – | Active | – |
| O=P(O)(O)C(Nc1cc(Cl)cc(Cl)c1)P(=O)(O)O [(3,5-DICHLOROPHENYLAMINO)METHYLENEDIPHOSPHONIC ACID] | – | – | growth inhibition (GI) (Arabidopsis thaliana [3]): Active; growth inhibition (GI) (Arabidopsis thaliana [4]): Active; GI50 (Arabidopsis thaliana [2]; 192 h): 0.24 mM; growth inhibition (GI) (Arabidopsis thaliana [5]): inactive |
| O=P(O)(O)C(N1CCCCCCC1)P(=O)(O)O [N-(HEPTAMETHYLENEIMINO)METHYLENEBISPHOSPHONIC ACID] | 533 | – | – |
| O=P(O)(O)C(Nc1c(Cl)cccc1Cl)P(=O)(O)O [2,6-DICHLOROPHENYLAMINOMETHYLENEBISPHOSPHONIC ACID] | – | Active | – |
